In ChEMBL document CHEMBL3351249, “Potent cholesteryl ester transfer protein inhibitors of reduced lipophilicity: 1,1'-spiro-substituted hexahydrofuroquinoline derivatives” (J Med Chem, 2014):

Tests used:
Cynomolgus monkey [1] = experiment: Effect on myocardial contractility in cynomolgus monkey up to 100 mg/kg by telemetry; type: ADME, organism-based, Macaca fascicularis, Myocardium; set-up: dose 100 mg/kg; conditions: in vivo
Outline: (§1)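 Acute telemetry study in conscious cynomolgus monkeys at doses up to 100 mg/kg. Blood pressure, left ventricular pressure, contractility, heart rate and ECG (PR, QRS, QT) recorded. Exposure followed as Cmax and MRT.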

Plasma [2] = experiment: Plasma concentration in hemizygous human CETP transgenic mouse at 10 mg/kg, po dosed for 5 consecutive days measured on day 5 and day 7 post dose; type: ADME, organism-based; set-up: dose 10 mg/kg, route oral; conditions: in vivo
Mus musculus [3] = experiment: Increase in HDL-cholesterol in hemizygous human CETP transgenic mouse dosed for 5 consecutive days via oral gavage; type: functional, organism-based
Outline: (§2)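 Male hemizygous hCETP or hCETP/hApoB100 transgenic mice, 26−30 weeks, chow-fed. Compound suspended in 0.5% aqueous hydroxyethylcellulose, oral gavage each morning for 5 or 14 days. EDTA blood taken 7 h post-dose (fed for 5-day, after 4 h fast for 14-day) from vena facialis under isoflurane. HDL/LDL cholesterol measured on Cobas Integra 400 Plus. Mean ± SEM, one-way ANOVA with Bonferroni.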

Mus musculus [4] = experiment: Increase in HDL-cholesterol in hemizygous human CETP transgenic mouse at 1 mg/kg, po dosed for 5 consecutive days; type: functional; outline: as §2
Mus musculus [5] = experiment: Increase in HDL-cholesterol in human CETP/human ApoB-100 transgenic mouse at 1 mg/kg, po dosed for 14 consecutive days; type: functional; outline: as §2
Mus musculus [6] = experiment: Increase in HDL-cholesterol in human CETP/human ApoB-100 transgenic mouse at 3 mg/kg, po dosed for 14 consecutive days; type: functional; outline: as §2
Mus musculus [7] = experiment: Increase in HDL-cholesterol in human CETP/human ApoB-100 transgenic mouse at 10 mg/kg, po dosed for 14 consecutive days; type: functional; outline: as §2
[8] = Drug concentration in adipose fat tissue of hemizygous human CETP transgenic mouse at 3 mg/kg, po dosed for 5 consecutive days measured on day 3 after cessation of drug treatment; type: ADME, organism-based; set-up: dose 3 mg/kg, route oral; conditions: in vivo
Outline: (§3)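 Male hCETP transgenic mice given oral doses for 5 days in 0.5% hydroxyethylcellulose. Tissues and plasma collected at day 3 and day 21 after the last dose. Fat diluted 6:1 with acetonitrile and homogenized. Analysis by LC/MS/MS on a C18 column with QCs at 4.0−1000 nM, accepted within 30% of target.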

[9] = Drug concentration in plasma of hemizygous human CETP transgenic mouse at 3 mg/kg, po dosed for 5 consecutive days measured on day 21 after cessation of drug treatment; type: ADME, organism-based; set-up: dose 3 mg/kg, route oral; outline: as §3
[10] = Mean residence time in cynomolgus monkey up to 100 mg/kg; type: ADME, organism-based, Macaca fascicularis; set-up: dose 100 mg/kg; conditions: in vivo; outline: as §1
Liver = experiment: Drug concentration in liver of hemizygous human CETP transgenic mouse at 3 mg/kg, po dosed for 5 consecutive days measured on day 3 after cessation of drug treatment; type: ADME, organism-based; set-up: dose 3 mg/kg, route oral; conditions: in vivo; outline: as §3
[11] = Drug concentration in muscle of hemizygous human CETP transgenic mouse at 3 mg/kg, po dosed for 5 consecutive days measured on day 21 after cessation of drug treatment; type: ADME, organism-based, Muscle tissue; set-up: dose 3 mg/kg, route oral; conditions: read-out: Drug uptake; outline: as §3
[12] = Drug concentration in liver of hemizygous human CETP transgenic mouse at 3 mg/kg, po dosed for 5 consecutive days measured on day 21 after cessation of drug treatment; type: ADME, organism-based; set-up: dose 3 mg/kg, route oral; conditions: read-out: Drug uptake; outline: as §3
[13] = Drug concentration in testes of hemizygous human CETP transgenic mouse at 3 mg/kg, po dosed for 5 consecutive days measured on day 3 after cessation of drug treatment; type: ADME, organism-based, Testis; set-up: dose 3 mg/kg, route oral; conditions: in vivo; outline: as §3
NCI-H295R = experiment: Effect on aldosterone secretion in human NCI-H295R cells up to 10 uM; type: ADME, cell-based
[14] = Clearance in C57BL/6J mouse at 1 umol/kg, iv; type: ADME, organism-based; conditions: in vivo
[15] = Mean residence time in C57BL/6J mouse at 1 umol/kg, iv; type: ADME, organism-based; conditions: in vivo
[16] = Drug concentration in testes of hemizygous human CETP transgenic mouse at 3 mg/kg, po dosed for 5 consecutive days measured on day 21 after cessation of drug treatment; type: ADME, organism-based, Testis; set-up: dose 3 mg/kg, route oral; conditions: male, read-out: Drug uptake; outline: as §3
Kidney = experiment: Drug concentration in kidney of hemizygous human CETP transgenic mouse at 3 mg/kg, po dosed for 5 consecutive days measured on day 3 after cessation of drug treatment; type: ADME, organism-based; set-up: dose 3 mg/kg, route oral; conditions: in vivo; outline: as §3
Cynomolgus monkey [17] = experiment: Effect on blood pressure in cynomolgus monkey up to 100 mg/kg by telemetry; type: ADME, organism-based, Macaca fascicularis; set-up: dose 100 mg/kg; conditions: in vivo; outline: as §1
Plasma [18] = experiment: Plasma concentration in hemizygous human CETP transgenic mouse at 3 mg/kg, po dosed for 5 consecutive days measured on day 5 and day 7 post dose; type: ADME, organism-based; set-up: dose 3 mg/kg, route oral; conditions: in vivo
Plasma [19] = experiment: Plasma concentration in hemizygous human CETP transgenic mouse at 1 mg/kg, po dosed for 5 consecutive days measured on day 5 and day 7 post dose; type: ADME, organism-based; set-up: dose 1 mg/kg, route oral; conditions: in vivo
Cynomolgus monkey [20] = experiment: Effect on electrocardiogram parameters in cynomolgus monkey assessed as changes in PR-interval up to 100 mg/kg by telemetry; type: ADME, organism-based, Macaca fascicularis; set-up: dose 100 mg/kg; conditions: in vivo; outline: as §1
[21] = Volume of distribution at steady state in C57BL/6J mouse at 1 umol/kg, iv; type: ADME, organism-based; conditions: in vivo, read-out: Vdss
Mus musculus [22] = experiment: Increase in HDL-cholesterol in hemizygous human CETP transgenic mouse at 3 mg/kg, po dosed for 5 consecutive days; type: functional; outline: as §2
Muscle tissue = experiment: Drug concentration in muscle of hemizygous human CETP transgenic mouse at 3 mg/kg, po dosed for 5 consecutive days measured on day 3 after cessation of drug treatment; type: ADME, organism-based; set-up: dose 3 mg/kg, route oral; conditions: in vivo; outline: as §3
Mus musculus [23] = experiment: Increase in HDL-cholesterol in hemizygous human CETP transgenic mouse dosed for 14 consecutive days via oral gavage; type: functional, organism-based; outline: as §2
Cynomolgus monkey [24] = experiment: Effect on electrocardiogram parameters in cynomolgus monkey assessed as changes in QRS-complex up to 100 mg/kg by telemetry; type: ADME, organism-based, Macaca fascicularis; set-up: dose 100 mg/kg; conditions: in vivo; outline: as §1
Mus musculus [25] = experiment: Inhibition of plasma CETP activity in hemizygous human CETP transgenic mouse dosed for 5 or 14 consecutive days via oral gavage; type: functional, organism-based
[26] = Drug concentration in kidney of hemizygous human CETP transgenic mouse at 3 mg/kg, po dosed for 5 consecutive days measured on day 21 after cessation of drug treatment; type: ADME, organism-based; set-up: dose 3 mg/kg, route oral; conditions: read-out: Drug uptake; outline: as §3
Mus musculus [27] = experiment: Reduction in plasma LDL-cholesterol in human CETP/human ApoB-100 transgenic mouse at 3 mg/kg, po dosed for 14 consecutive days; type: functional
Outline: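 Hemizygous male human CETP/human apoB100 transgenic mice (B6.SJL-Tg(APOA-CETP)1Dsg Tg(APOB)1102Sgy N10), aged 26–30 weeks and chow-fed, received oral gavage each morning for 14 consecutive days. Compound was suspended in 0.5% aqueous hydroxyethylcellulose. EDTA blood was taken from the facial vein under isoflurane 7 h post-dose after a 4 h fast. Plasma LDL-cholesterol fraction was measured on an automated analyzer. Data are mean ± SEM.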

Mus musculus [28] = experiment: Reduction in LDL-cholesterol in hemizygous human CETP/human apoB100 transgenic mouse dosed for 14 consecutive days via oral gavage

CC(C)c1nc2c(c3c1[C@@H](c1ccc(C(F)(F)F)cc1)OC31CCOCC1)[C@@H](O)CC(C)(C)C2
Activity (Cynomolgus monkey [1]): Non-toxic | concentration (Plasma [2]): 671 nM | Activity (Mus musculus [3]): Dose-dependent effect | Activity (Mus musculus [4]): 55.6% | Activity (Mus musculus [5]): 23.5% | Activity (Mus musculus [6]): 32.3% | Activity (Mus musculus [7]): 37.2% | Drug uptake [8]: Active | concentration at 21 days after cessation of treatment [9]: < 30 nM | MRT [10]: > 20 h | Drug uptake (Liver): Active | concentration at 21 days after cessation of treatment [11]: < 30 nM | concentration at 21 days after cessation of treatment [12]: < 30 nM | Drug uptake [13]: Active | Activity (NCI-H295R): Non-toxic | clearance [14]: 16 mL/min/kg | MRT [15]: 6.1 h | concentration at 21 days after cessation of treatment [16]: < 30 nM | Drug uptake (Kidney): Active | Activity (Cynomolgus monkey [17]): Non-toxic | concentration (Plasma [18]): 206 nM | concentration (Plasma [19]): 96 nM | Activity (Cynomolgus monkey [20]): Non-toxic | Vd [21]: 5.9 L/kg | Activity (Mus musculus [22]): 74.4% | Drug uptake (Muscle tissue): Active | Activity (Mus musculus [23]): Dose-dependent effect | Activity (Cynomolgus monkey [24]): Non-toxic | inhibition (Mus musculus [25]): Dose-dependent effect | concentration at 21 days after cessation of treatment [26]: < 30 nM | inhibition in vivo at 3 mg/kg (Mus musculus [27]): 49% | Activity (Mus musculus [28]): Dose-dependent effect
